According to ChEMBL document CHEMBL1127613, “Synthesis and pharmacological properties of 11-hydroxy-3-(1',1'-dimethylheptyl)hexahydrocannabinol: a high-affinity cannabinoid agonist” (1994):

Assays:
Format in all cases: functional
Mus musculus [1] = test: Compound was evaluated for inhibition of tail-flick response at 20 min in mouse when administered intravenously; settings: iv
Summary of the method: (§1)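 Mice given the analog by intravenous injection, then run through a tetrad. Spontaneous activity is scored at 5–15 min, tail-flick at 20 min, rectal temperature at 60 min and ring immobility at 90 min after injection. ED50 comes from log dose–response linear regression over n = 4–7 active doses, with standard error estimated by ALLFIT.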

Mus musculus [2] = test: Compound was evaluated for reduction of rectal temperature at 60 min in mouse when administered intravenously; settings: iv, 1 h; summary of the method: as §1
Mus musculus [3] = test: Compound was evaluated for inhibition of spontaneous activity at 5-15 min in mouse when administered intravenously; settings: iv; summary of the method: as §1
Mus musculus [4] = test: Compound was evaluated for production of ring immobility at 90 min in mouse when administered intravenously; settings: iv, 1.5 h; summary of the method: as §1

SMILES	ED50 (Mus musculus [1]) [mg/kg]	ED50 (Mus musculus [2]) [mg/kg]	ED50 (Mus musculus [3]) [mg/kg]	ED50 (Mus musculus [4]) [mg/kg]
CCCCCCC(C)(C)c1cc(O)c2c(c1)OC(C)(C)[C@H]1CC[C@H](CO)C[C@H]21	0.58	6.9	0.77	2.5
CCCCCCC(C)(C)c1cc(O)c2c(c1)OC(C)(C)[C@@H]1CC[C@@H](CO)C[C@@H]21	0.0018	0.037	0.0054	0.027
CCCCCc1cc(O)c2c(c1)OC(C)(C)C1CCC(C)=C[C@@H]21 (single isomer, unassigned) [DRONABINOL]	1.42	1.42	1.01	1.51
